Assay results: ChEMBL document CHEMBL4706674 (Bioorg Med Chem Lett, 2021)
pEC50: −log10 of the molar value.

What was measured:
[1] = system: Human immunodeficiency virus 1; test: Antiviral activity against wild type HIV-1 NL4-3 infected in MT-2 cells assessed as inhibition of viral replication in presence of 40% human serum and 27 mg/ml human serum albumin by luciferase reporter gene based multicycle replication assay; type: functional, organism-based; settings: Human immunodeficiency virus 1, NL4-3, MT2
[2] = Tmax in rat at 5 mg/kg, po measured after 24 hrs; type: ADME, organism-based; settings: in vivo
In short: (§1)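 Rats dosed 5 mg/kg PO and 1 mg/kg IV; each value is the mean of 3 rats unless otherwise noted (some n = 2). Vehicle PEG 300/ethanol/Tween 80 (89:10:1 v/v), or PEG 300/ethanol/0.1 N NaOH/Tween 80 (84.5:10:5:0.5 v/v). F, tmax, Cmax and CL come from a full 24 h PK screen. AUCtotal is derived from the full 24 h run plus a 6 h PK screen.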

[3] = Metabolic stability in rat liver microsomes assessed as half life; type: ADME, Microsome; settings: time 2 min
[4] = AUC (0 to 24) in rat at 5 mg/kg, po measured after 24 hrs; type: ADME, organism-based; set-up: route oral, time 24 hrs, dose 5 mg/kg; settings: in vivo
In short: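 Rats dosed orally at 5 mg/kg (IV arm 1 mg/kg). Vehicle was PEG 300/ethanol/Tween 80 (89:10:1 v/v) or PEG 300/ethanol/0.1 N NaOH/Tween 80 (84.5:10:5:0.5 v/v). Values are the mean of 3 rats unless noted (some n = 2), from a full 24 h PK run; AUC_total also drew on a 6 h PK screen.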

[5] = Volume of distribution at steady state in rat at 1 mg/kg, iv; type: ADME, organism-based; settings: in vivo, read-out: Vdss
[6] = Clearance in rat at 1 mg/kg, iv measured after 24 hrs; type: ADME, organism-based; settings: in vivo; in short: as §1
[7] = Metabolic stability in human liver microsomes assessed as half life; type: ADME, Microsome; settings: time 2 min
[8] = system: Human immunodeficiency virus 1; test: Antiviral activity against wild type HIV-1 NL4-3 infected in MT-2 cells assessed as inhibition of viral replication in presence of 10% of fetal bovine serum by luciferase reporter gene based multicycle replication assay; type: functional, organism-based; settings: Human immunodeficiency virus 1, NL4-3, MT2
[9] = Cytotoxicity against human MT2 cells; type: cell-based
[10] = system: Human immunodeficiency virus 1; test: Antiviral activity against wild type HIV-1 NL4-3 harbouring Gag V370A mutant infected in MT-2 cells assessed as inhibition of viral replication in presence of 10% of fetal bovine serum by luciferase reporter gene based multicycle replication assay; type: functional, organism-based; settings: Human immunodeficiency virus 1, NL4-3, MT2
[11] = system: Human immunodeficiency virus 1; test: Antiviral activity against wild type HIV-1 NL4-3 harbouring Gag AV370 mutant infected in MT-2 cells assessed as inhibition of viral replication in presence of 10% of fetal bovine serum by luciferase reporter gene based multicycle replication assay; type: functional, organism-based; settings: Human immunodeficiency virus 1, NL4-3, MT2
In short: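 Multiple-cycle replication assay in MT-2 cells using NL4-3-derived virus carrying a Renilla luciferase reporter (NLRepRlucP373S) as the growth marker. V370A and ΔV370 viruses are identical to WT except for that single substitution or deletion at position 370.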

[12] = system: Human immunodeficiency virus 1; test: Antiviral activity against wild type HIV-1 NL4-3 harbouring Gag AV370/T371A mutant infected in MT-2 cells assessed as inhibition of viral replication in presence of 10% of fetal bovine serum by luciferase reporter gene based multicycle replication assay; type: functional, organism-based; settings: Human immunodeficiency virus 1, NL4-3, MT2
[13] = system: Human immunodeficiency virus 1; test: Antiviral activity against wild type HIV-1 NL4-3 harbouring Gag A364V mutant infected in MT-2 cells assessed as inhibition of viral replication in presence of 10% of fetal bovine serum by luciferase reporter gene based multicycle replication assay; type: functional, organism-based; settings: Human immunodeficiency virus 1, NL4-3, MT2
[14] = system: Human immunodeficiency virus 1; test: Antiviral activity against wild type HIV-1 NL4-3 harbouring Gag […]/V370A mutant infected in MT-2 cells assessed as inhibition of viral replication in presence of 10% of fetal bovine serum by luciferase reporter gene based multicycle replication assay; type: functional, organism-based; settings: Human immunodeficiency virus 1, NL4-3, MT2
[15] = Cmax in rat at 5 mg/kg, po measured after 24 hrs; type: ADME, organism-based; set-up: route oral, dose 5 mg/kg, time 24 hrs; settings: in vivo; in short: as §1
[16] = Oral bioavailability in rat measured at 5 mg/kg up to 24 hrs; type: ADME, organism-based; settings: in vivo; in short: as §1
[17] = AUCtotal in rat at 5 mg/kg, po measured after 24 hrs; type: ADME, organism-based; set-up: route oral, dose 5 mg/kg, time 24 hrs; settings: in vivo; in short: as §1
[18] = AUC in rat at 5 mg/kg, po; settings: in vivo

Structure (SMILES)	pEC50 [1]	pEC50 [8]	CC50 [9] [nM]	pEC50 [10]	pEC50 [11]	pEC50 [14]	other results
C=C(C)[C@@H]1CC[C@]2(C(=O)O)CC[C@]3(C)[C@H](CC[C@@H]4[C@@]5(C)CC=C(c6ccc(C(=O)O)cc6)C(C)(C)[C@@H]5CC[C@]43C)[C@@H]12	6.50						Tmax [2]: 4 h; half-life [3]: > 2 h; AUC at 24 h [4]: 5.7 µM·h; Vd [5]: 0.1 L/kg; clearance [6]: 1 mL/min/kg; half-life [7]: > 2 h
C=C(C)[C@@H]1CC[C@]2(NCCN3CCC(S(C)(=O)=O)CC3)CC[C@]3(C)[C@H](CC[C@@H]4[C@@]5(C)CC=C(c6ccc(C(=O)O)cc6)C(C)(C)[C@@H]5CC[C@]43C)[C@@H]12		8.72					
C=C(C)[C@@H]1CC[C@]2(NCCN3CCS(=O)(=O)CC3)CC[C@]3(C)[C@H](CC[C@@H]4[C@@]5(C)CC=C(C6=CC[C@H](C(=O)O)CC6)C(C)(C)[C@@H]5CC[C@]43C)[C@@H]12	8.30	8.89	4100	8.70	8.39		
C=C(C)[C@@H]1CC[C@]2(CO)CC[C@]3(C)[C@H](CC[C@@H]4[C@@]5(C)CC=C(C#CC(=O)O)C(C)(C)[C@@H]5CC[C@]43C)[C@@H]12		6.60	> 10000	< 5.52	< 5.52		
C=C(C)[C@@H]1CC[C@]2(NCCN3CCS(=O)(=O)CC3)CC[C@]3(C)[C@H](CC[C@@H]4[C@@]5(C)CC=C(C6=CC7(C6)CC(C(=O)O)(C(=O)O)C7)C(C)(C)[C@@H]5CC[C@]43C)[C@@H]12		7.89	> 30000	7.54	7.21		
C=C(C)[C@@H]1CC[C@]2(NCCN3CCS(=O)(=O)CC3)CC[C@]3(C)[C@H](CC[C@@H]4[C@@]5(C)CC=C(CCCC(C(=O)O)C(=O)O)C(C)(C)[C@@H]5CC[C@]43C)[C@@H]12		6.51	> 30000				pEC50 [12]: 6.26
C=C(C)[C@@H]1CC[C@]2(NCCN3CCS(=O)(=O)CC3)CC[C@]3(C)[C@H](CC[C@@H]4[C@@]5(C)CC=C(CCCCC(=O)O)C(C)(C)[C@@H]5CC[C@]43C)[C@@H]12		8.64	10200				pEC50 [12]: 6.93
C=C(C)[C@@H]1CC[C@]2(NCCN3CCS(=O)(=O)CC3)CC[C@]3(C)[C@H](CC[C@@H]4[C@@]5(C)CC=C(CCC(C)(C)CC(=O)O)C(C)(C)[C@@H]5CC[C@]43C)[C@@H]12	8.17	8.89	12300		8.64	8.80	pEC50 [13]: 5.89
C=C(C)[C@@H]1CC[C@]2(NCCN3CCS(=O)(=O)CC3)CC[C@]3(C)[C@H](CC[C@@H]4[C@@]5(C)CC=C(CCCC(C)(C)C(=O)O)C(C)(C)[C@@H]5CC[C@]43C)[C@@H]12		8.28	8200				pEC50 [12]: 7.53
C=C(C)[C@@H]1CC[C@]2(NCCN3CCS(=O)(=O)CC3)CC[C@]3(C)[C@H](CC[C@@H]4[C@@]5(C)CC=C(C6=CC7(C6)CC(C(=O)O)C7)C(C)(C)[C@@H]5CC[C@]43C)[C@@H]12 (some centres undefined)	8.15	8.82	11900	8.80	8.23	7.31	Cmax [15]: 900 nM; pEC50 [13]: 6.01; Tmax [2]: 6.3 h; half-life [3]: > 2 h; bioavailability [16]: 32%; AUC [17]: 13.5 µM·h; Vd [5]: 1.4 L/kg; clearance [6]: 2.9 mL/min/kg; half-life [7]: 1.15 h
C=C(C)[C@@H]1CC[C@]2(C(=O)O)CC[C@]3(C)[C@H](CC[C@@H]4[C@@]5(C)CC=C(C6=CC7(C6)CC(C(=O)O)(C(=O)O)C7)C(C)(C)[C@@H]5CC[C@]43C)[C@@H]12		7.55	18600	7.07	6.36		
C=C(C)[C@@H]1CC[C@]2(NCCN3CCS(=O)(=O)CC3)CC[C@]3(C)[C@H](CC[C@@H]4[C@@]5(C)CC=C(CC6CCC(C(=O)O)CC6)C(C)(C)[C@@H]5CC[C@]43C)[C@@H]12 (some centres undefined)		8.52	13500			7.91	pEC50 [13]: 5.73; pEC50 [12]: 8.25
C=C(C)[C@@H]1CC[C@]2(NCCN3CCS(=O)(=O)CC3)CC[C@]3(C)[C@H](CC[C@@H]4[C@@]5(C)C=CC(=C6CC7(C6)CC(C(=O)O)(C(=O)O)C7)C(C)(C)[C@@H]5CC[C@]43C)[C@@H]12		7.57	> 10000	7.27	7.22		
C=C(C)[C@@H]1CC[C@]2(NCCN3CCS(=O)(=O)CC3)CC[C@]3(C)[C@H](CC[C@@H]4[C@@]5(C)CC=C(C6=CCC(C(=O)O)CC6)C(C)(C)[C@@H]5CC[C@]43C)[C@@H]12 (some centres undefined)	8.05	9.22	9600	9.10	8.68		
C=C(C)[C@@H]1CC[C@]2(NCCN3CCC(S(C)(=O)=O)CC3)CC[C@]3(C)[C@H](CC[C@@H]4[C@@]5(C)CC=C(C6=CC[C@@H](C(=O)O)CC6)C(C)(C)[C@@H]5CC[C@]43C)[C@@H]12	8.30	8.57	9000		8.57	7.83	pEC50 [13]: 5.74
C=C(C)[C@@H]1CC[C@]2(NCCN3CCS(=O)(=O)CC3)CC[C@]3(C)[C@H](CC[C@@H]4[C@@]5(C)CC=C(C6=CC[C@@H](C(=O)O)CC6)C(C)(C)[C@@H]5CC[C@]43C)[C@@H]12	8.24	9.05	12200	8.89	8.51		Cmax [15]: 1100 nM; Tmax [2]: 2.7 h; half-life [3]: > 2 h; bioavailability [16]: 58%; AUC [17]: 15.8 µM·h; Vd [5]: 2.3 L/kg; clearance [6]: 4.3 mL/min/kg; half-life [7]: 0.967 h
C=C(C)[C@@H]1CC[C@]2(NCCN3CCC(S(C)(=O)=O)CC3)CC[C@]3(C)[C@H](CC[C@@H]4[C@@]5(C)CC=C(C6=CC[C@H](C(=O)O)CC6)C(C)(C)[C@@H]5CC[C@]43C)[C@@H]12	8.18	8.85	9100		8.38	8.02	pEC50 [13]: 6.06
C=C(C)[C@@H]1CC[C@]2(NCCN3CCS(=O)(=O)CC3)CC[C@]3(C)[C@H](CC[C@@H]4[C@@]5(C)CC=C(C6=CCC(C(=O)O)(C(=O)O)CC6)C(C)(C)[C@@H]5CC[C@]43C)[C@@H]12		7.00	13200	7.41	7.40	6.95	
C=C(C)[C@@H]1CC[C@]2(C(=O)O)CC[C@]3(C)[C@H](CC[C@@H]4[C@@]5(C)CC[C@H](OC(=O)CC(C)(C)C(=O)O)C(C)(C)[C@@H]5CC[C@]43C)[C@@H]12 [BEVIRIMAT]							Tmax [2]: 1.8 h; half-life [3]: 0.492 h; F ([16]; 5 mg/kg, 24 h): 54%; half-life [7]: > 2 h
C=C(C)[C@@H]1CC[C@]2(NCCN3CCS(=O)(=O)CC3)CC[C@]3(C)[C@H](CC[C@@H]4[C@@]5(C)CC=C(c6ccc(C(=O)O)cc6)C(C)(C)[C@@H]5CC[C@]43C)[C@@H]12 [BMS-955176]	7.94			8.57	7.89	6.83	Cmax [15]: 1200 nM; Tmax [2]: 6 h; half-life [3]: > 2 h; AUC [18]: 4.1 µM·h; AUC [17]: 14.2 µM·h; pEC50 [12]: 7.64; half-life [7]: > 2 h
